From ChEMBL document CHEMBL4823327, “New Selective Inhibitors of ERG Positive Prostate Cancer: ERGi-USU-6 Salt Derivatives” (ACS Med Chem Lett, 2021)
Activity calls are given as the source filed them. The rule behind the calls is not given here.

Key:
VCaP = assay: Cytotoxicity against human VCaP cells assessed as inhibition of cell growth after 120 hrs by Cell Glow […] assay; type: functional, cell-based
[1] = Toxicity in ip dose athymic nude mouse assessed as maximum tolerated dose administered twice a week for 4 weeks; type: organism-based; conditions: in vivo
How it was run: (§1)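 Athymic nude mice were split into five dose groups of 5 animals each: vehicle (90% PEG + 10% DMSO), 50, 100, 150 or 200 mg/kg in the same vehicle, given by injection. Survival and body weight were monitored through the study, with gross examination of major organs and the injection site. MTD was taken as the highest dose at which all animals survived.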

HUVEC = assay: Cytotoxicity against HUVEC assessed as inhibition of cell growth at 0.05 to 0.25 uM; type: cell-based; conditions: human, dose 0.05-0.25 µM
How it was run: (§2)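 HUVEC (ERG-positive normal primary endothelial cells) were treated at the same doses as VCaP cells, over a 0–0.25 μmol/L range. Read-outs were cell growth and endogenous ERG and RIOK2 protein levels.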

[2] = Toxicity in athymic nude mouse assessed as body weight loss at 200 mg/kg, ip administered twice a week for 4 weeks; type: organism-based; conditions: in vivo, 672 h; how it was run: as §1
[3] = Toxicity in athymic nude mouse assessed as health deterioration at 100 mg/kg, ip administered twice a week for 4 weeks; type: organism-based; conditions: in vivo, 672 h; how it was run: as §1
[4] = Toxicity in athymic nude mouse assessed as localized inflammation at 200 mg/kg, ip administered twice a week for 4 weeks; type: organism-based; conditions: in vivo, 672 h; how it was run: as §1
[5] = Toxicity in athymic nude mouse assessed as tissue and vasculature damage at 200 mg/kg, ip administered twice a week for 4 weeks; type: organism-based; conditions: in vivo, 672 h; how it was run: as §1
[6] = biological target: Serine/threonine-protein kinase RIO2 (Homo sapiens) (UniProt Q9BVS4); assay: Inhibition of RIOK2 in HUVEC at 0.05 to 0.25 uM; conditions: dose 0.05-0.25 µM; how it was run: as §2
Serine/threonine-protein kinase RIO2 (Homo sapiens), sequence (Q9BVS4 whole entry, looked up): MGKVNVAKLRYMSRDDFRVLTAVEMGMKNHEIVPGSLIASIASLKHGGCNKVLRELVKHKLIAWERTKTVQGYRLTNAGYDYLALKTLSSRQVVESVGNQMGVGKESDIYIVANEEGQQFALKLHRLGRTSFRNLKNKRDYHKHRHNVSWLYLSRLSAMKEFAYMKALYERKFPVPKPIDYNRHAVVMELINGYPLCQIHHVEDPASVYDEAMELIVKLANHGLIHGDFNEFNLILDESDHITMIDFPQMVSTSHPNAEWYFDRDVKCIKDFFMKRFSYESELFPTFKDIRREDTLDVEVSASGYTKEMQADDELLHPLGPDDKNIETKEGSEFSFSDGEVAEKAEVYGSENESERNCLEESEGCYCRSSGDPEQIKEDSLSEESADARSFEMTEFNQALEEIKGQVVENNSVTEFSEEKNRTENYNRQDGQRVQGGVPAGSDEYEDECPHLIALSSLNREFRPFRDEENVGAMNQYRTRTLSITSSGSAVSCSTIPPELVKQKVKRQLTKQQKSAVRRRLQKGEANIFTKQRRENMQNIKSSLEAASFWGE

| Compound | IC50 (VCaP; vcap) | IC50 (VCaP; Homo sapiens, VCaP, 120 h) | MTD at 672 h [1] | other results |
| --- | --- | --- | --- | --- |
| CN(C)c1ccc(/N=N/c2ccccn2)c(O)c1 [listing 1 of 3 here] | > 500 nM |  |  |  |
| Oc1ccc2ccccc2c1/N=N/c1nccs1 |  | 170 nM | 150 mg/kg |  |
| CC(=O)C(=O)O.CN(C)c1ccc(/N=N/c2ccccn2)c(O)c1 |  | > 500 nM |  |  |
| CN(C)c1ccc(/N=N/c2ccccn2)c(O)c1.CS(=O)(=O)O | 89 nM |  |  | Activity (HUVEC): Non-Toxic |
| CN(C)c1ccc(/N=N/c2ccccn2)c(O)c1 [listing 2 of 3 here] |  |  | 100 mg/kg | Activity [2]: Toxic; Activity [3]: Non-Toxic; Activity [4]: Toxic; Activity [5]: Toxic |
| CN(C)c1ccc(/N=N/c2ccccn2)c(O)c1 [listing 3 of 3 here] |  |  |  | inhibition [6]: inactive |
